Bioassay records: PubChem BioAssay, several laboratories
LEDGF integ inh: blockers of LEDGF/p75-dependent integrase strand transfer – biochemical, TR-FRET, high throughput, primary screen | HIV-1 integrase (with human LEDGF/p75) | TR-FRET IN-LEDGF/p75 DNA integration, Eu/Cy5 | inhibition, % at 3.7 µM | hit rate 0.64% among 370,000 | AID 743269, 2014;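 active = inhibition above the screen-wide mean plus 3 SD, cut at about 13% in these data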;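 note: signal is the Cy5 over europium emission ratio at 671 and 618 nm; 0% = plate median of compound wells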
UHRF1 binding: UHRF1 methylated DNA binding inhibitors, primary screen, counter-screen for MBD2 inhibitor project, biochemical, TR-FRET, human UHRF1, single concentration | hit rate 0.75% among 370,000 | inhibition, % at 4.4 µM | E3 ubiquitin-protein ligase UHRF1 (Homo sapiens), Q96T88 | UHRF1 binding to methylated oligo | AID 687016, 2013; in the data active = inhibition above about 21%;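 note: UHRF1 SRA domain binding a hemimethylated CpG hairpin DNA probe; 0% = median of test compound wells and 100% = reference inhibitor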
Casp6 inh: human caspase-6 inhibitors, primary screen, biochemical, VEID-R110 fluorescence, single point, set 2; purified caspase-6, Z-VEID-R110 cleavage fluorescence; hit rate 0.53% among 350,000; inhibition, % at 12.5 µM;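 active = mean inhibition across replicates at least about 35%, with every replicate also reaching that limit, limit read from the data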;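 note: 0% = median of neutral control wells and 100% = no fluorescence left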
NSD2 inh: NSD2 histone methyltransferase inhibitors, primary screen, biochemical, AlphaScreen, single concentration, set 2; Histone-lysine N-methyltransferase NSD2 (Homo sapiens), O96028; hit rate 0.54% among 310,000; inhibition, % at 12.5 µM; NSD2 peptide methylation, 120 min; in the data active = inhibition above about 50%
Target sequence (O96028 whole entry, looked up): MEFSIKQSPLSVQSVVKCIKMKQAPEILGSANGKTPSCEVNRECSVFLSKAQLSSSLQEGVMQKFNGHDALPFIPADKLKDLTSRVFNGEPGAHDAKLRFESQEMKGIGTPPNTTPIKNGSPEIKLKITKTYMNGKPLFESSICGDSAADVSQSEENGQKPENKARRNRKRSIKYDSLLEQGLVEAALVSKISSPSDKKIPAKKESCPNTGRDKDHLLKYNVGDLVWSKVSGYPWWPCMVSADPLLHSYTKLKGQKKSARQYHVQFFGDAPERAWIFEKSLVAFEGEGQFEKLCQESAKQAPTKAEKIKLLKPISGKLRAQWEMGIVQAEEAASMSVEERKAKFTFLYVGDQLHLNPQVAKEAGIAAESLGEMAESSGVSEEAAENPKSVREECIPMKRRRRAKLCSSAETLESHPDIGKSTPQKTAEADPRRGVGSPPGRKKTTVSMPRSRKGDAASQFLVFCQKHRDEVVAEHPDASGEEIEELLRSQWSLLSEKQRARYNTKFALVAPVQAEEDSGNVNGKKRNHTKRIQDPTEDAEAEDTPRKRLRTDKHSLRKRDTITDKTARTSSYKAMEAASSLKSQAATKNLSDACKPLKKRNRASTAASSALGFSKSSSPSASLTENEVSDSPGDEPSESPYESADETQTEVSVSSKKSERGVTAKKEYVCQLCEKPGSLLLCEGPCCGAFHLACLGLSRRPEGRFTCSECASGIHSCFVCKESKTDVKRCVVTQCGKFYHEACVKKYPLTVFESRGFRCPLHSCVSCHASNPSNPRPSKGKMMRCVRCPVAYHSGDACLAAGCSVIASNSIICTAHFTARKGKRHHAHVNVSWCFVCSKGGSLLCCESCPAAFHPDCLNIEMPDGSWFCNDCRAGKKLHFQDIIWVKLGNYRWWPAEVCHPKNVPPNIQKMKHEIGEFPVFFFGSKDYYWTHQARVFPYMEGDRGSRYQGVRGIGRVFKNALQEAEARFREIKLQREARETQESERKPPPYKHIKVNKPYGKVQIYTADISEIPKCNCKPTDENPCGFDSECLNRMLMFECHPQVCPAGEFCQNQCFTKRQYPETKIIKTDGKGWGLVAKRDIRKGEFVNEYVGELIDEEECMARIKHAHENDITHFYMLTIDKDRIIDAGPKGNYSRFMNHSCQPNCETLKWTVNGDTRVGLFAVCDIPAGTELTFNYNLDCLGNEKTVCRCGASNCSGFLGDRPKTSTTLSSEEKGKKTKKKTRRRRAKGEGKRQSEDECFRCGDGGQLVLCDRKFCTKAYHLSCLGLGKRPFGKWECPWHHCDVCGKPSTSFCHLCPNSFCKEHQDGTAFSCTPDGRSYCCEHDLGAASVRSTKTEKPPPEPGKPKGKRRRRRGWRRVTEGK
MBD2 inh: inhibitors of MBD2 binding to methylated DNA, primary screen, biochemical, TR-FRET, DNA-binding domain, human | Methyl-CpG-binding domain protein 2 (Homo sapiens), Q9UBB5 | MBD2 binding to methylated oligonucleotide | inhibition, % at 4.4 µM | hit rate 0.31% among 370,000; in the data active = inhibition above about 13%
TDP2 inh: human TDP2 enzyme inhibitors, primary screen, biochemical, epi absorbance, recombinant enzyme | T5PNP hydrolysis, p-nitrophenol absorbance 415 nm | inhibition, % at 12.8 µM | hit rate 0.34% among 370,000 | AID 720702, 2013;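 active = inhibition above the mean of all tested compounds plus 3 SD, set per campaign, cut at about 25% in these data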;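 note: 0% = DMSO with enzyme and 100% = buffer with substrate but no TDP2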
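Evaluation: % inhibition relative to enzyme-containing and enzyme-free wells. Material: recombinant human TDP2. Benchmarks: enzyme-free and DMSO wells. Timing: enzyme reaction with compound for 2 h at 37 °C. Compound dosing: 12.8 µM only. Measured by: p-Nitrophenol epi absorbance. Reagent: T5PNP substrate at 5 mM, a TopII-DNA adduct mimic. Replication: single well per compound.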
UHRF1 DNA bind: UHRF1 methylated DNA binding inhibitors, counter-screen for MBD2 inhibitor project, biochemical, TR-FRET, human UHRF1 | hit rate 25% among 1,000 | AID 720530, 2013 | UHRF1 binding to methylated oligonucleotide | shares compounds with MBD2 inh | inhibition, % at 4.4 µM; in the data active = inhibition above about 21%;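 note: UHRF1 SRA domain binding a labeled hemimethylated CpG hairpin DNA; 0% = vehicle only and 100% = reference inhibitor with vehicle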
MBD2 confirm: inhibitors of MBD2 binding to methylated DNA, confirmation, biochemical, TR-FRET, DNA-binding domain, human | shares compounds with MBD2 inh | TR-FRET MBD2-DBD binding to methylated oligonucleotide | inhibition, % at 4.4 µM | hit rate 26% among 1,000 | AID 720531, 2013
CASP1 counter: human caspase-1 inhibitors, dose response, selectivity assay for caspase-6 inhibitor project, biochemical, Z-YVAD-R110 fluorescence, cherry-pick, set 2; purified caspase-1, Z-YVAD-R110 cleavage fluorescence; activity change, negative = inhibition, % at 35 µM; 100 tested, under 10 active; shares compounds with Casp6 inh;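 active = compounds lowering fluorescence whose fitted half-maximal concentration is no more than twice their top tested dose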
TDP2 inh conf: human TDP2 enzyme inhibitors, retest, confirmation, biochemical, epi absorbance, recombinant enzyme; hit rate 22% among 1,100; inhibition, % at 12.8 µM; AID 743263, 2014; shares compounds with TDP2 inh; absorbance read-out; in the data active = inhibition above about 25%;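 note: 0% = vehicle with enzyme and 100% = no enzyme buffer only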
IN multimer act: HIV-1 IN multimer formation enhancers, counter-screen for LEDGF/p75 integration inhibitor project, biochemical, TR-FRET; shares compounds with LEDGF integ inh; AID 1053131, 2014; TR-FRET HIV-1 integrase multimerization; activation, % at 7.7 µM; hit rate 17% among 2,000; in the data active = activation above about 8.9%
TRFRET interf: TR-FRET optical interference artefacts, confirmation, artefact control for LEDGF/p75-dependent integration inhibitor project, biochemical, HIV-1 IN multimerization. shares compounds with LEDGF integ inh. TR-FRET optical interference counterscreen. inhibition, % at 7.7 µM. 2,000 tested, under 10 active;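 active = inhibition above the mean over all tested compounds plus 3 SD, which no compound reached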;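 note: 0% = integrase with antibodies and DMSO and 100% = antibodies without integrase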
LEDGF integ conf: inhibitors of HIV-1 IN-LEDGF/p75 DNA integration, confirmation, biochemical, TR-FRET | shares compounds with LEDGF integ inh | TR-FRET LEDGF/p75-dependent HIV-1 integration | inhibition, % at 3.7 µM | hit rate 36% among 2,000
* = called active by the depositor; / = not tested or not shown. A selection: hits, their analogues and other compounds. The true share with any hit is near 1.8%. Cut-off read from the data, not from the text of the source, unless noted: active = inhibition above about 14%; inactive = the rest.

SMILES | LEDGF integ inh | UHRF1 binding | Casp6 inh | NSD2 inh | MBD2 inh | TDP2 inh | UHRF1 DNA bind | MBD2 confirm | IN multimer act | TRFRET interf | LEDGF integ conf | others
O=C(Nc1cccc(NC(=O)c2cccnc2)c1)c1cccnc1 | / | / | 1.1 | 23.4 | / | / | / | / | / | / | /
Cc1c(C=O)c(C=O)c(C)n1Cc1ccccc1 | 21.7* | 31.5* | -0.4 | / | 15.9* | 24.9* | 4.0 | 4.0 | -2.2 | 11.0 | 12.1 | TDP2 inh conf=0.5
O=c1oc2c(-c3ccc([N+](=O)[O-])cc3)cc(O)cc2s1 | 24.8* | 29.8* | 7.7 | -1.1 | 21.4* | 17.8 | 10.2 | 7.0 | 1.2 | -4.3 | -4.4
Cc1ccc(/C=C2/C(=O)c3ccc(C(=O)O)cc3C2=O)o1 | 69.2* | 78.0* | 29.9 | / | 22.2* | 25.7* | 40.0* | 2.4 | 24.5* | -87.5 | 57.6* | TDP2 inh conf=24.6*
Cc1c(Br)c(O)c(Br)c2sc(=O)oc12 | 55.2* | 33.0* | 3.9 | 4.0 | 15.8* | 42.0* | 8.8 | 4.6 | 1.6 | -8.0 | 13.7* | TDP2 inh conf=16.4
CCCc1cn(CC[C@@H]2CC[C@H](NC(=O)C3CCCCC3)[C@@H](CO)O2)nn1 | / | / | 1.6 | / | / | / | / | / | / | / | /
NN1C(=O)c2cccc3c(C(=O)O)ccc(c23)C1=O | -0.8 | -5.2 | / | 0.0 | -10.2 | -4.0 | / | / | / | / | /
COc1cccc(C(=O)Nc2ccc3c(c2)C(=O)N(C)[C@@H]2CC[C@H](CC(=O)NCC(F)(F)F)O[C@@H]2CO3)c1 | / | / | -0.5 | / | / | / | / | / | / | / | /
CSC1=NSC2=NC(=O)/C(=C\c3cccs3)C(=N)N12 | 5.5 | 0.2 | / | 2.3 | 3.6 | 0.9 | / | / | / | / | /
O=C(O)c1cccc(-c2ccc(/C=c3/sc4nc5ccccc5n4c3=O)o2)c1 | 45.5* | 80.8* | 36.6* | 31.0 | 33.6* | 8.6 | 54.2* | 19.4* | 10.8* | -54.4 | 20.2*
CC(Sc1nccn1C)C(=O)NC1(C#N)CCCCC1 (stereo not drawn) | 3.7 | 0.4 | 3.0 | -1.3 | 0.4 | 0.5 | / | / | / | / | /
Cc1cc(C(=O)Nc2ccc3c(c2)C(=O)N(C)[C@@H]2CC[C@H](CC(=O)N[C@H](C)c4ccccc4)O[C@H]2CO3)no1 | / | / | -2.8 | / | / | / | / | / | / | / | /
O=[N+]([O-])c1cccc(I)c1 | 65.3* | 88.1* | 7.5 | / | 59.2* | -2.3 | 1.0 | 5.9 | -2.3 | 11.6 | -2.2
Cc1[nH]n(-c2ccccc2)c(=O)c1C(=O)c1ccc([N+](=O)[O-])cc1 | -1.8 | -1.7 | 6.7 | 19.0 | 3.7 | 5.6 | / | / | / | / | /
C[C@@H]1CN([C@H](C)CO)C(=O)Cc2cc(NC(=O)Nc3cccc4ccccc34)ccc2O[C@H]1CN(C)S(=O)(=O)c1cn(C)cn1 | / | / | 1.0 | / | / | / | / | / | / | / | /
O=C1/C(=C/c2ccco2)SC(=S)N1c1cccnc1 | 92.7* | 98.3* | 83.3* | / | 104.6* | 3.7 | 69.5* | 31.9* | 15.8* | -79.6 | 65.6*
COC(=O)C1CCN(C(=O)c2cc(-c3ccco3)nc3ccccc23)CC1 | 28.1* | 40.0* | 57.7* | 4.3 | 21.7* | -2.2 | 30.1* | 21.6* | 14.6* | -73.7 | 48.9*
CC1(C)CCCN(C(=O)c2coc(=O)c(Br)c2)C1 | 21.7* | 62.1* | / | 114.0* | 17.7* | 6.9 | 101.1* | 64.9* | 16.4* | -82.8 | 65.4*
Cc1ccc(C)n1/N=C1/NC(=O)CS1 | 58.4* | 75.9* | / | 143.9* | 39.0* | 23.6 | 48.5* | 16.6* | 3.0 | -14.9 | 65.7*
O=C1CC(c2ccc(O)c(O)c2)Oc2c1ccc(O)c2O (stereo not drawn) | 92.7* | 64.5* | 75.3* | / | 34.9* | -11.0 | 26.7* | 9.1 | 57.4* | -289.1 | 90.8*
C[C@H](CO)N1C[C@H](C)[C@H](CN(C)S(=O)(=O)c2ccc(F)cc2)OCCCC[C@H](C)Oc2ccc(NS(C)(=O)=O)cc2C1=O | / | / | 0.7 | / | / | / | / | / | / | / | /
O=C(CCO)c1ccc(O)cc1 | 31.6* | 28.3* | 75.3* | / | 16.2* | 2.4 | 55.4* | 27.6* | 54.3* | -273.4 | 71.2* | CASP1 counter=-0.4
C=CCn1c(SCC(=O)N(CC)CC)nc(O)cc1=O | 0.2 | 1.4 | / | -2.1 | 3.9 | -2.0 | / | / | / | / | /
O=C(O)c1ccccc1-c1ccc(C=c2sc3nc4cc(Br)cnc4n3c2=O)o1 | 28.6* | 95.1* | / | / | 55.1* | -11.2 | 72.1* | 63.0* | -2.6 | 13.2 | 16.9*
COc1cc(C)c2c(c1C=O)Oc1c(c(C)c(O)c3c1C(O)OC3=O)OC2=O (stereo not drawn) | 90.2* | 65.2* | 78.0* | / | 30.6* | -4.4 | 23.8* | 8.6 | 0.6 | -3.1 | 91.5* | CASP1 counter=-2.5
O=C(C=Cc1ccco1)c1ccco1 | 73.2* | 57.6* | 55.6* | 0.1 | 19.5* | -8.0 | 10.5 | 1.5 | 2.1 | -7.5 | 7.1
